Screening data: PubChem, several laboratories
This is a sample that favours compounds with a hit; in the whole collection about 9.6% have one here.
TNAP inh no acc = human TNAP enzyme inhibitors, primary screen, biochemical, luminescent, no phosphate acceptor, uHTS; purified TNAP, CDP-star luminescence, 30 min; 200,000 tested, 0.26% active; inhibition, % at 20 µM; AID 1012, 2008; Alkaline phosphatase, tissue-nonspecific isozyme (Homo sapiens), P05186;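 active = tissue-nonspecific alkaline phosphatase inhibition above about 50% at 20 µM in the single-dose screen, limit read from the data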
Target sequence (P05186 whole entry, looked up): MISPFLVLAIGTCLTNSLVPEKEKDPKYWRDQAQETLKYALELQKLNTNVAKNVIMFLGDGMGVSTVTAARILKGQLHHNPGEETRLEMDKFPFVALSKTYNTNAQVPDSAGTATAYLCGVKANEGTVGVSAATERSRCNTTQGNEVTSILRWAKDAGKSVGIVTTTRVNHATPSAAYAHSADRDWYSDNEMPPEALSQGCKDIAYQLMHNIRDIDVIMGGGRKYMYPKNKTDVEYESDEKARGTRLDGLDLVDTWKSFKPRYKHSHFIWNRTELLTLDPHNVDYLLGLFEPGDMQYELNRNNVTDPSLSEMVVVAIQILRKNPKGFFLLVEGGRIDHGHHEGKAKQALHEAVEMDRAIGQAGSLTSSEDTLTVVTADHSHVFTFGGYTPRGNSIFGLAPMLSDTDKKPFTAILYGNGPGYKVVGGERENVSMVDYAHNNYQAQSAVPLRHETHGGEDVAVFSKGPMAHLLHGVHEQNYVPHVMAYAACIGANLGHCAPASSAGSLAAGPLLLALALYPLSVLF
PTEN del growth = growth suppression of PTEN-null HCT116, primary screen, cell-based, CellTiter-Glo; 140,000 tested, 1.2% active; HCT116 PTEN-null viability, 60 h; hits give low values; AID 827, 2007; viability, % at 10 µM;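 active = viability at or below a set limit, 4 SD under the median of all tested compounds, cut at about 3.7% in these data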;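 also: PTEN knockout HCT116 line with beta catenin targeted HCT116 as companion control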
Lmaj promast = Leishmania major promastigote growth inhibition, primary screen | AID 1063, 2008 | Leishmania major promastigotes, resazurin fluorescence viability | 200,000 tested, 9% active | inhibition, % at 10 µM; in the data active = inhibition above about 50%;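 also: promastigotes grown with compound for 44 hours at 28 °C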
TNAP act hi DEA = TNAP activators at high phosphate acceptor level, primary screen, biochemical, luminescence, uHTS. 200,000 tested, under 10 active. activation factor at 20 µM. purified TNAP, CDP-star luminescence, 1 M DEA, 30 min; hits give high values; 0 = EDTA background, 1 = DMSO-only activity;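 active = activation factor at least 2 at 20 µM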
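Dosing: 20 µM single point. System: human TNAP. Amount: TNAP 1/800 final. Incubation: 30 min, room temperature. Read-out: TNAP activation factor scaled between EDTA and DMSO control wells. Signal: luminescence from CDP-star hydrolysis. Medium: 1 M DEA, pH 9.8, Mg2+, Zn2+. Control set: EDTA negative control, DMSO positive control.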
HCT116 bCat-KO = primary screen for growth suppressors in beta-catenin knockout HCT116 cells (colon tumor, human); viability, % at 10 µM; HCT116 beta-catenin knockout viability, CellTiter-Glo, 60 h; hits give low values; 140,000 tested, 1.5% active;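 active = viability at or under a set limit, the compound median less 4 SD, cut at about 6% in these data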
TNAP inh hiacc = human TNAP enzyme inhibitors, primary screen, biochemical, luminescent, high phosphate acceptor level, uHTS. Alkaline phosphatase, tissue-nonspecific isozyme (Homo sapiens), P05186. AID 1135, 2008. 200,000 tested, 0.03% active. inhibition, % at 20 µM. purified TNAP, CDP-star luminescence, 1 M DEA;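 active = over 50% inhibition of tissue-nonspecific alkaline phosphatase at 20 µM in the single-dose screen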
Large screens that a line does not name were inactive.

O=C(CSc1nnc(COc2ccccc2F)n1-c1ccccc1)NC1CCS(=O)(=O)C1 (stereo unspecified)	Lmaj promast 69.9
Cc1cccc(N2CCN(C(=O)C3CCN(S(=O)(=O)N4CCOCC4)CC3)CC2C)c1 (stereo unspecified)	none (no result: PTEN del growth, HCT116 bCat-KO)
Cc1cc(N/N=C/c2ccccc2O)nc(-c2ccccc2O)n1	Lmaj promast 53.1
COc1cc(CNCc2ccccn2)ccc1OCc1ccc(Cl)cc1Cl	PTEN del growth 3.5, Lmaj promast 99, HCT116 bCat-KO 2.4
COc1ccc(-n2nc([N+](=O)[O-])c(=NCCc3ccccc3)n2O)cc1	Lmaj promast 96.0
BrC(/C=C\c1ccccc1)=N/Nc1nc(N2CCOCC2)nc(N2CCOCC2)n1	none (no result: PTEN del growth, HCT116 bCat-KO)
CCOC(=O)/C(C#N)=C1\Nc2ccccc2N=C1N(CC(C)C)CC(C)C	Lmaj promast 81.1
O=C(/C=C/c1ccc(N2CCCCC2)c([N+](=O)[O-])c1)c1ccc(O)cc1	Lmaj promast 99.9 (no result: PTEN del growth, HCT116 bCat-KO)
CCOc1ccccc1Nc1nc(-c2sc(NC(=O)c3ccc([N+](=O)[O-])cc3)nc2C)cs1	PTEN del growth 1.5, HCT116 bCat-KO 0.8
O=C(NCCN1C(=O)S/C(=C\c2ccc(F)cc2)C1=O)c1cccc(S(=O)(=O)N2CCOCC2)c1	none
O=C(CCC(=O)c1ccc(F)cc1)Nc1cccc(S(=O)(=O)Nc2cccc(Cl)c2)c1	Lmaj promast 69
COc1ccc(/C=C(\C#N)c2nc3ccc(C)cc3[nH]2)cc1Oc1ccc(C(F)(F)F)cc1[N+](=O)[O-]	PTEN del growth 1.3, HCT116 bCat-KO 1.5
O=C1CN(C(=O)c2ccc(Br)o2)C(c2ccccc2)c2cc(Br)ccc2N1 (stereo unspecified)	Lmaj promast 69
O=C(N/N=C/c1ccncc1)c1cccc(NC(=O)c2ccccc2Cl)c1	Lmaj promast 62
COc1cccc(CN2CCNC(=O)C2CC(=O)N(Cc2cnn(C)c2)C(C)C)c1 (stereo unspecified)	none (no result: PTEN del growth, HCT116 bCat-KO)
Cc1cccc2cc(CN(Cc3cccs3)C3(c4nnnn4C4CCCC4)CCCC3)c(=O)[nH]c12	Lmaj promast 73
CN(C)N1C(N)=C(C#N)C(c2cccs2)C2=C1CC(C)(C)CC2=O (stereo unspecified)	none (no result: PTEN del growth, HCT116 bCat-KO)
CCOC(=O)C1CCN(Cc2ccc(F)c(Br)c2)CC1	Lmaj promast 77
O=C(NCC1(N2CCOCC2)CCCCC1)c1cccc(S(=O)(=O)N2CCc3ccccc3C2)c1	Lmaj promast 64 (no result: PTEN del growth, HCT116 bCat-KO)
COc1cccc(-n2cnc3sc(C)c(C)c3c2=O)c1	none
CCC(=O)c1cc(F)c(N2CCN(S(=O)(=O)c3ccccc3)CC2)cc1C	Lmaj promast 64
Cc1cc(Br)cn2cc(C(=O)O)nc12	none (no result: PTEN del growth, HCT116 bCat-KO)
COc1cc(/C=C(\C#N)C(=O)NC(C)C)cc(Cl)c1O	none (no result: PTEN del growth, HCT116 bCat-KO)
CN1C(c2ccc(F)cc2)=CS/C1=C(/C#N)c1nnc(N2CCOCC2)n1-c1ccccc1	Lmaj promast 56
CCN(CC)CCNC(=O)c1c(C)n(-c2ccccc2)c2cc(Br)c(OC)cc12	Lmaj promast 101
O=c1c2ccccc2nc(/C=C/c2ccc([N+](=O)[O-])o2)n1CCCO	PTEN del growth 1.3, Lmaj promast 100.5, HCT116 bCat-KO 1.5
COc1ccc(NC(=O)c2cc(S(=O)(=O)N3CCOCC3)cs2)cc1	none (no result: PTEN del growth, HCT116 bCat-KO)
Cc1cc(C(=O)NNC(=O)c2nn(C)c(=O)c3ccccc23)c(C)o1	Lmaj promast 65 (no result: PTEN del growth, HCT116 bCat-KO)
COc1cc(OC)c(CN2CCC(CO)(CCOc3ccccc3)CC2)c(OC)c1	none (no result: PTEN del growth, HCT116 bCat-KO)
CCOC(=O)COc1ccc(S(=O)(=O)N2CCN(c3ccccc3)CC2)cc1	none
Cn1c(Cc2cccc3ccccc23)nnc1SCc1ccc([N+](=O)[O-])cc1	none
COc1ccc(CN2CCOCC2)c(C)c1C	none
NC(=O)Nc1ccc(C(=O)OCC(=O)NC2CCCCC2)cc1	none (no result: PTEN del growth, HCT116 bCat-KO)
COC(=O)c1cc2oc3ccccc3c2n1CC(=O)Nc1ccccc1OC	Lmaj promast 83
Cn1ccnc1Sc1nnnn1-c1ccccc1	none
C/C(=N\NC(=O)CCC(=O)Nc1ccc(C)c(C)c1)c1cccs1	none (no result: PTEN del growth, HCT116 bCat-KO)
COc1ccc(Cc2nnc(N/N=C/c3ccc(O)cc3O)[nH]c2=O)cc1OC	none
COc1cc(/C=N/NC(=O)c2nc(-c3ccccc3)n(-c3ccccc3)n2)ccc1O	none
O=C(CC1C(=O)NCCN1Cc1ccc(F)cc1)NCCCn1cccn1 (stereo unspecified)	none (no result: PTEN del growth, HCT116 bCat-KO)
CC(C)NC(=O)CN(C)S(=O)(=O)c1ccc(F)cc1	none
Cc1nnc(NC(=O)CSc2n[nH]c(-c3ccccc3)n2)s1	TNAP inh no acc 59 (no result: PTEN del growth, HCT116 bCat-KO)
CCN1CCC[C@H]1CNC(=O)c1c(O)c(Cl)cc(Cl)c1OC	none (no result: PTEN del growth, Lmaj promast, HCT116 bCat-KO)
CCOc1ccc(NS(=O)(=O)c2cc(NC(=O)CCS(=O)(=O)c3ccc(C)cc3)ccc2OC)cc1	Lmaj promast 60
COC(=O)c1ccccc1NC(=O)N1CCN(C/C=C/c2ccccc2)CC1	none
Cc1cc2c(cc1C)-c1nnc(-c3ccc4ccccc4n3)n1C(C)(C)C2	none
O=c1c([N+](=O)[O-])c(N2CCCC2)c2ccccc2n1-c1ccccc1	none (no result: PTEN del growth, HCT116 bCat-KO)
O=C(C1CCN(Cc2ccc(F)cc2)CC1)N1CCN(C/C=C/c2ccccc2)CC1	Lmaj promast 73 (no result: PTEN del growth, HCT116 bCat-KO)
COc1ccc(/C=N/NC(=O)CN(Cc2ccccc2)S(=O)(=O)c2ccc3c(c2)OCCO3)cc1	Lmaj promast 90
O=C(Nc1ncccn1)c1cc(-c2cccc(Br)c2)nc2ccccc12	Lmaj promast 83
Cc1[nH]c2ccc3ncccc3c2c1C	Lmaj promast 56.5
CCc1ccccc1S(=O)(=O)Cc1ccc(C(=O)NCc2cccs2)o1	none (no result: PTEN del growth, HCT116 bCat-KO)
CCOC(=O)C(NCc1ccc(OC)cc1)(NC(C)=O)C(F)(F)F (stereo unspecified)	none
Cc1cc(C)n(-c2ccc(C(=O)Nc3cccc(S(=O)(=O)N4CCCC4)c3)cc2)n1	none (no result: PTEN del growth, HCT116 bCat-KO)
N#Cc1ccc(OCCOCCNC2CCCC2)cc1	Lmaj promast 81
COc1cc(CNC(C)(C)CO)cc(Br)c1OCc1ccc(Cl)cc1Cl	PTEN del growth 1.6, Lmaj promast 100, HCT116 bCat-KO 1.3
COc1ccc(CN2CCC(N3CCC(C(=O)N4CCOCC4)CC3)CC2)c(F)c1	Lmaj promast 78 (no result: PTEN del growth, HCT116 bCat-KO)
Cc1nnc(SCC(=O)NC(C)(C)C)n1C1CCCCC1	none
Cc1cc(C)n2nc(C(=O)Nc3ccc4c(c3)OCO4)nc2n1	Lmaj promast 67.3
